# Measured values published in ChEMBL document CHEMBL1155205, “Structure-activity relationship of isoform selective inhibitors of Rac1/1b GTPase nucleotide binding” (Bioorg Med Chem Lett, 2009).
# Counter-ions that a name gives are not always drawn.
# Tests used:
# [1] = biological target: T1, Cell division control protein 42 homolog (Homo sapiens, UniProt P60953); test: Inhibition of Cdc42 GTPase activity assessed as incorporation of BODIPY-GTP after 40 mins by nucleotide binding competition assay
# Summary of the method: (§1)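 Bacterially expressed GST-Cdc42 preincubated 10 min at 20 °C in 20 mM Tris pH 8.6, 50 mM NaCl, 1 mM MgCl2. No GEF was added (intrinsic exchange). BODIPY-GTP was then added with or without compound. Fluorescence was read at ex 485/em 538 nm before and after addition. Maximal RFU at 40 min was compared with control. Means of at least three independent experiments, with SEM.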
# Target sequence in this assay (P60953 whole entry): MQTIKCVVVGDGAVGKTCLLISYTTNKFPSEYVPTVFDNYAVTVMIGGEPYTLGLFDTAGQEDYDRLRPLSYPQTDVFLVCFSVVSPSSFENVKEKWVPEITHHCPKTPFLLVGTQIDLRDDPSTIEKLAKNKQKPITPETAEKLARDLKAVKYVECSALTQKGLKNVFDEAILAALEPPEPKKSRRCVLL
# HEK293 = test: Inhibition of Rac GTPase activation in Rac1b overexpressing human HEK293 cells at 50 uM after 5 mins by G-LISA assay; format: cell-based
# Summary of the method: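 HEK293 cells overexpressing human Rac1b were grown 5 days in MEM with 10% FBS, L-glutamine and antibiotics. Cells were then exposed to compound or solvent for 5 min. Rac1b GTP loading was measured with a Rac activation kit using a Rac-specific antibody (G-LISA).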
# [2] = biological target: T1, Cell division control protein 42 homolog; test: Inhibition of Cdc42 GTPase activity assessed as incorporation of BODIPY-GTP at 50 uM after 40 mins by nucleotide binding competition assay; summary of the method: as §1
# Target sequence in this assay (P60953 whole entry, looked up): as the sequence (P60953 whole entry) above
# [3] = biological target: T2, Ras-related C3 botulinum toxin substrate 1 (Homo sapiens, UniProt P63000); test: Inhibition of Rac1 GTPase activity assessed as incorporation of BODIPY-GTP after 40 mins by nucleotide binding competition assay
# [4] = biological target: T2, Ras-related C3 botulinum toxin substrate 1; test: Inhibition of Rac1b GTPase activity assessed as incorporation of BODIPY-GTP after 40 mins by nucleotide binding competition assay
# [5] = Selectivity of IC50 for Rac1 GTPase activity to IC50 for Rac1b GTPase activity
# Summary of the method: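 Ratio of IC50s for inhibiting BODIPY-GTP binding to bacterially expressed GST-Rac1 and GST-Rac1b. Rac1 binding was stimulated by His6-Tiam1 DH/PH, while Rac1b used intrinsic exchange. Protein was pre-incubated 10 min at 20 °C in 20 mM Tris pH 8.6, 50 mM NaCl, 1 mM MgCl2, then BODIPY-GTP ± compound was added. Fluorescence (ex 485/em 538 nm) was read as maximal RFU at 40 min; means of ≥3 independent experiments.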
SMILES,IC50 [1] [µM],inhibition (HEK293) [%],inhibition [2] [%],also measured
Oc1cc2c(cc1O)C1Cc3ccc(O)c(O)c3CN1CC2 (centres undefined) [TETRAHYDROXYCANADINE HYDROCHLORIDE],> 100,< 20,,
COc1cc2cc(-c3cccc(C(C)=O)c3)nc(C)c2cc1OC,,,7,
COc1cc2cc(-c3ccc4c(c3)OCO4)[n+](C)c(C)c2cc1OC,,,0.3,
Cc1nc(-c2ccc(O)c(O)c2)cc2cc(O)c(O)cc12,,,15,
Nc1nc2c(ncn2[C@H]2O[C@@H](COP(=O)(O)OP(=O)(O)O)[C@H](O)[C@@H]2O)c(=O)[nH]1,1.4,,,IC50 [3]: 2.7 µM; IC50 [4]: 1.8 µM
COc1cc2cc(-c3cccc(C(C)=O)c3)[n+](C)c(C)c2cc1OC,,,7,
Cc1c2cc(O)c(O)cc2cc(-c2ccc(O)c(O)c2)[n+]1C,,,12,
C[n+]1cc2c3c(ccc2c2ccc4cc5c(cc4c21)OCO5)OCO3,,50,63,Ratio IC50 [5]: 13
COc1ccc2cc3[n+](cc2c1OC)CCc1cc2c(cc1-3)OCO2,,,8,
COc1ccc2c(c[n+](C)c3c4cc5c(cc4ccc23)OCO5)c1OC [CHELERYTHRINE CHLORIDE],> 100,40,35,IC50 [3]: > 100 µM; Ratio IC50 [5]: > 14; IC50 [4]: 7 µM
COc1cc2cc(-c3ccc(O)c(O)c3)[n+](C)c(C)c2cc1OC,,,5,
COc1cc2cc(-c3ccc(O)c(O)c3)nc(C)c2cc1OC,> 100,61,15,
Oc1cc2c(cc1O)-c1cc3ccc(O)c(O)c3c[n+]1CC2,6,< 20,> 100,
COc1ccc2cc3[n+](cc2c1OC)CCc1cc(O)c(O)cc1-3,> 100,35,31,IC50 [3]: 63 µM; IC50 [4]: 31 µM
COc1cc2cc(-c3ccc4ccccc4c3)nc(C)c2cc1OC,> 100,< 20,29,
Cc1c2cc(O)c(O)cc2cc2c3ccc(O)c(O)c3cc[n+]12,26,< 20,70,
COc1ccc2c(c1OC)CN1CCc3cc4c(cc3C1C2)OCO4 (racemic),,,4,
COc1cc2cc(-c3ccc4c(c3)OCO4)nc(C)c2cc1OC,,,14,
COc1ccc2c(c[n+](C)c3c4cc(O)c(O)cc4ccc23)c1OC,73,39,38,
COc1ccc2c(c1OC)C(c1ccccc1)N1CCc3cc4c(cc3C1C2)OCO4 (centres undefined),,,9,
COc1cc2c(cc1OC)-c1cc3ccc(OC)c(OC)c3c[n+]1CC2,,,8,
COc1cc2cc3c4ccc(OC)c(OC)c4cc[n+]3c(C)c2cc1OC,,,23,
C[n+]1cc2c(O)c(O)ccc2c2ccc3cc(O)c(O)cc3c21,,< 20,73,
COc1cc2cc(-c3ccc(Cl)c(Cl)c3)nc(C)c2cc1OC,,,5,
